TAAR1 antagonist – human TAAR1 antagonists, primary screen, Fluo-8 calcium fluorescence, CHO RD-HGA16 cells | antagonist | inhibition, % at 3 µM | Trace amine-associated receptor 1 (Homo sapiens), Q96RJ0 | 360,000 tested, 1.5% active;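 active = inhibition above a per-plate cutoff, the mean inhibition of test compounds on that plate plus 3 SD, cut at about 49% in these data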;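 also: 0% = DMSO plus EC80 beta-PEA response and 100% = DMSO alone without agonist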
Target sequence (Q96RJ0 whole entry, looked up): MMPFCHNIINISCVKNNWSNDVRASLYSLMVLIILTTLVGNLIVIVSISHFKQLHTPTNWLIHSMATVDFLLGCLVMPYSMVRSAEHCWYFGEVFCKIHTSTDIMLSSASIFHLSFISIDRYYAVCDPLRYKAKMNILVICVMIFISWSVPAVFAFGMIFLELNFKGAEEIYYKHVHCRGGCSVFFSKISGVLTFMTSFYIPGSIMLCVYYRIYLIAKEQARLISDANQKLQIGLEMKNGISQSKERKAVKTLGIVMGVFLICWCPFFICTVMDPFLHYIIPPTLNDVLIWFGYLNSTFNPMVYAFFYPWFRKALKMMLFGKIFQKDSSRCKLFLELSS
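System: RD-HGA16 CHO cells with stable hTAAR1 and Gα16 | Probe or stimulus: EC80 β-phenethylamine stimulus | Dosing: 3 µM, single point | Times: Dye loading 75 min at 37 °C, then 30 min room temperature | Measured by: Fluo-8 calcium-sensitive fluorescence | Read-out basis: % inhibition of agonist calcium response | Replicates: n of 1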
TAAR1 ag – human TAAR1 agonists, primary screen, Fluo-8 calcium fluorescence, CHO RD-HGA16 cells. Trace amine-associated receptor 1 (Homo sapiens), Q96RJ0. vehicle wells 0%, saturating PEA agonist 100%. activation, % at 3 µM. 360,000 tested, 0.99% active;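 active = activation above the mean activation of all test compounds in the run plus 3 SD, cut at about 38% in these data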
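Test system: RD-HGA16 (CHO) cells co-expressing Gα16 and hTAAR1; dosing: one-point dosing at 3 µM (nominal); timing: 17-24 h seeding, 75 min 37 °C dye, 30 min RT; signal: kinetic Fluo-8 calcium fluorescence; read-out basis: % activation relative to PEA EC100 response; controls: DMSO and PEA EC100; replicates: n 1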
NS3 helicase inh – inhibitors of HCV NS3 helicase, primary screen, biochemical, Cy5 molecular beacon fluorescence | NS3 helicase DNA unwinding | Hepatitis C virus NS3 helicase | inhibition, % at 10.9 µM | 290,000 tested, 0.56% active;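 active = inhibition above the mean of all tested compounds plus 3 SD, set per campaign, cut at about 35% in these data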;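 also: 0% = DMSO wells and 100% = thioflavine S control wells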
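Compound dosing – single dose, 10.9 µM nominal final, DMSO 0.8% final · System – NS3 helicase fragment of HCV · Buffer or medium – MOPS pH 6.5, MgCl2, DTT, Tween20, BSA · Signal – Cy5 beacon fluorescence read at start and 1 h · Also added – annealed dual-labelled DNA beacon duplex, ATP-started · Schedule – 1 h at 25 °C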
rCAG binder – binders of r(CAG) RNA repeats, primary screen, biochemical, fluorescence. 370,000 tested, 1.3% active. inhibition, % at 3 µM. r(CAG) RNA repeat, TO-PRO-1 dye displacement fluorescence;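 active = inhibition above the plate cutoff, the mean of all test compounds on that plate plus 3 SD, cut at about 35% in these data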;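 also: 0% = DMSO alone and 100% = 100 µM mitoxantrone as full dye displacement; higher means more dye released from RNA so lower well fluorescence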
HCV core dimer – inhibitors of HCV core protein dimerization, primary screen, biochemical, TR-FRET, high-throughput; 300,000 tested, 0.33% active; inhibition, % at 5 µM; TR-FRET GST/Flag-core106 dimerization, 1536-well; AID 1899, 2009;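 active = inhibition above the mean of all tested compounds plus 3 SD, set per screening campaign, cut at about 45% in these data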
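System: GST-tagged and Flag-tagged HCV core protein residues 1-106 / Input: core106 proteins, GST 13.5 nM and Flag 17 nM / Buffer or medium: KF-containing HEPES buffer, pH 7.45, DTT, CHAPS, BSA / Probe or stimulus: Eu-anti-GST and XL665-anti-Flag labelled anti-tag antibodies / Schedule: 4 h, 22.5 °C incubation / Technique: TR-FRET 671 and 617 nm emission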
rCAG binder conf – small molecules binding CAG repeat RNA – biochemical, fluorescence, confirmation; shares compounds with rCAG binder; r(CAG) RNA repeat, TO-PRO-1 dye displacement fluorescence; inhibition, % at 3 µM; 4,300 tested, 70% active; AID 652065, 2013;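 active = inhibition above a per-plate cutoff, the mean inhibition of sample wells plus 3 SD, cut at about 35% in these data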;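 also: loss of TO-PRO-1 fluorescence as compound displaces dye from 1x1 AA loop RNA; 0% = DMSO only wells and 100% = 100 µM mitoxantrone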
DNA CAG counter – displacement of TO-PRO-1 from CAG DNA duplex, counter-screen for rCAG RNA repeat binder project, biochemical, fluorescence, TO-PRO-1 dye, d(CAG) DNA oligo | shares compounds with rCAG binder | d(CAG) DNA oligo TO-PRO-1 dye displacement | inhibition, % at 3 µM | 4,300 tested, 94% active | AID 652068, 2013;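 active = inhibition above its plate's cutoff, the mean test-well inhibition plus 3 SD, cut at about 4.8% in these data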;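 also: 0% = DNA dye mix with DMSO and 100% = 100 µM mitoxantrone; hits displace the dye from DNA and so lower well fluorescence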
DNA CAG DR – inhibitors of DNA CAG/GTC TO-PRO-1 complex, dose response, counter-screen for rCAG RNA repeat binder project, biochemical, fluorescence, TO-PRO-1 dye; shares compounds with rCAG binder; DNA CAG/GTC duplex TO-PRO-1 dye displacement fluorescence; IC50, µM; 250 tested, 20% active; in the data active = IC50 below about 10 µM
* marks the source's active call; other numbers are inactive results; nt = no result given. Rows were chosen to be rich in hits. Some 3.7% of all compounds tested hit in one or more screens of this group.

SMILES	TAAR1 antagonist	TAAR1 ag	NS3 helicase inh	rCAG binder	HCV core dimer	rCAG binder conf	DNA CAG counter	others
Cc1ccc(N=Cc2cc3c(cc2[N+](=O)[O-])OCO3)cc1[N+](=O)[O-]	-22	0	nt	39*	19	9	4.9*
CC(C)Sc1nsc2nc(=O)c(/C=C3\C=Nc4ccccc43)c(N)n12	15	-3	2	44*	1	79*	44*
CCc1nc(SCC(=O)Nc2cc(C)ccc2OC)c2c(C)c(C)sc2n1	2	1	-8	35*	0	4	2
CCOC(=O)c1nn(-c2ccccc2C)c2nc(-c3ccc(C)cc3)c(C#N)c(=O)n12	0	1	1	0	27	nt	nt
O=[N+]([O-])c1ccc(CN2CCC(Cc3ccccc3)CC2)cc1	0	-2	-1	-8	nt	nt	nt
COc1cccc(NC(=O)n2ccc3ccc(-c4ccc5ccn(C(=O)Nc6cccc(OC)c6)c5c4)cc32)c1	nt	nt	nt	31	nt	nt	nt
Cc1ccc(NC(=S)NNC(=O)c2ccc(N3CCOCC3)c([N+](=O)[O-])c2)cc1Cl	6	7	0	80*	5	84*	46*
COc1ccc(NC(=O)CSc2nnc(-c3n[nH]c4c3CCC4)n2N)cc1	nt	nt	nt	0	nt	nt	nt
Cc1cc(C)c2nc(NNC(=O)c3ccc(S(=O)(=O)N4CCCC(C)C4)cc3)sc2c1 (stereo not drawn)	11	0	-3	47*	16	52*	23*
O=C(c1ccc(F)cc1Cl)N(Cc1ccccn1)CC1CCCO1 (stereo not drawn)	nt	nt	nt	2	nt	nt	nt
C=C1CCC2C(C)(C)CCC[C@]2(C)[C@H]1CC1=C(O)C(=O)C(CO)=CC1=O (stereo partly drawn)	nt	nt	nt	45*	nt	32	7.3*
CC(=O)Nc1cccc(-c2csc(C(C)(O)c3cccc(F)c3)n2)c1 (stereo not drawn)	-8	3	nt	-1	nt	nt	nt
O=C(Cc1ccc(F)cc1)Nc1ccc(S(=O)(=O)N2CCCC2)cc1	6	10	nt	1	-1	nt	nt
COc1cccc(C2CC(=O)N3CN(c4ccccc4F)CSC3=C2C#N)c1 (stereo not drawn)	-3	1	14	17	18	nt	nt
C=CCn1c(SCC(=O)c2ccc(F)cc2)nnc1-c1ccc(F)cc1	nt	nt	nt	-1	nt	nt	nt
Cc1ccc(CN2[C@@H](Cc3ccccc3)C(=O)CS2(=O)=O)cc1	3	2	nt	41*	nt	21	9.1*
COc1ccc(S(=O)(=O)N2CCCCC2)cc1NS(=O)(=O)c1cc(Cl)ccc1Cl	-3	0	19	36*	24	39*	10*
COc1ccc(NC(=O)c2ccc(COc3ccccc3OC)o2)cc1OC	26	12	-5	1	5	nt	nt
Cc1cccc2sc(NNC(=O)c3cc(=O)c4ccccc4o3)nc12	-20	2	9	54*	7	78*	35*
